In article PMC11227858 (Drug Design, Development and Therapy, 2024):
Entries after “also recorded” stand apart in the source; their conditions may differ.

What was measured:
Safety evaluation = format: in vivo, human
How it was run: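 Adults with chronic musculoskeletal non-cancer pain received one 2-min IV injection in a single-centre, open-label, ascending-dose design, with a 2-person 0.75 mg pretest. Monitoring covered vital signs to 72 h, SpO2 to 8 h, Holter from −30 min to 24 h, ECG at 48/72 h, 72 h labs, and injection-site checks to 6 h. AEs were graded by system/severity and drug relation; groups compared by Fisher's exact or chi-square.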

[1] = format: in vivo, human

With `COc1ccsc1CNCC[C@@]1(c2ccccn2)CCOC2(CCCC2)C1` [Oliceridine, [(3-methoxythiophen-2-yl)methyl]({2-[(9R)-9-(pyridin-2-yl)-6-oxaspiro-[4.5]decan-9-yl]ethyl})amine] the Safety and tolerability (Safety evaluation; Chinese patients with chronic non-cancer pain, 0.75 mg to 3.0 mg) was “safe and well tolerated”, the “TEAEs leading to discontinuation of the study” value (Safety evaluation; all doses) was “none of the TEAEs led to discontinuation of the study” and the “Severe TEAEs” value (Safety evaluation; all doses, 32 participants) was “no reports of severe TEAEs”. The “Serious adverse events (SAEs)” value (Safety evaluation; single IV dose 0.75-3.0 mg, 32 participants) was “no serious adverse events were observed; also recorded: No SAEs were reported”, the “Participants achieving Cmax approximately 2 minutes post-administration” value ([1]; 0.75 mg group (11 of 12)) was 91.7% and the “Participants reaching Cmax around 5 minutes” value ([1]; 0.75 mg group (one participant)) was 8.3%. The “Participants attaining peak concentration at about 2 min” value ([1]; 1.5 mg group (9 of 10)) was 90%, the “Participants attaining peak concentration at about 3 min” value ([1]; 1.5 mg group (one participant, intravenous line blockage)) was 10% and the “Participants attaining peak at around 10 min” value ([1]; 3.0 mg group (1 participant)) was 10%. The “Participants attaining peak at about 2 min” value ([1]; 3.0 mg group (4 of 10)) was 40%, the “Participants attaining peak at approximately 5 min” value ([1]; 3.0 mg group (5 participants)) was 50% and the Tmax ([1]; human, plasma, iv) was 2.04 to 4.98 min. For the same compound, the half-life ([1]; human, plasma, iv) was 111 to 125 min.
